{
  "source": "ChEMBL document CHEMBL3351381",
  "about": "“Synthesis, structure-activity relationship studies, and antibacterial evaluation of 4-chromanones and chalcones, as well as olympicin A and derivatives” (J Med Chem, 2014)",
  "key": {"Staphylococcus aureus [1]": {"tested_on": "Staphylococcus aureus", "test": "Antimicrobial activity against methicillin-resistant Staphylococcus aureus NRS 70 by microbroth dilution method", "assay_type": "functional"}, "Staphylococcus aureus [2]": {"tested_on": "Staphylococcus aureus", "test": "Disruption of membrane potential in Staphylococcus aureus Newman assessed as […] at 4 times MIC using DiOC2(3) probe by fluorescence assay", "assay_type": "functional", "method_in_brief": "(§1)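 S. aureus Newman grown to OD600nm ≈ 0.3 in Mueller–Hinton II, stained with DiOC2(3) and run on flow cytometry; red/green fluorescence ratio gives membrane potential. CCCP positive control, vancomycin negative control.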"}, "Escherichia coli [3]": {"tested_on": "Escherichia coli", "test": "Antimicrobial activity against tolC-deficient Escherichia coli by microbroth dilution method", "assay_type": "functional"}, "Staphylococcus aureus [4]": {"tested_on": "Staphylococcus aureus", "test": "Bactericidal activity against Staphylococcus aureus Newman assessed as log reduction in bacterial cell count at MIC up to 24 hrs by time-kill assay relative to control", "assay_type": "functional"}, "[5]": {"test": "Inhibition of Escherichia coli topoisomerase 4 assessed as inhibition of decatenation of catenated kinetoplast DNA after 30 mins by electrophoretic analysis"}, "Vero": {"tested_on": "Vero", "test": "Cytotoxicity against african green monkey Vero cells assessed as reduction in cell viability by MTT assay", "assay_type": "cell-based", "settings": "Chlorocebus sabaeus", "method_in_brief": "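Vero kidney epithelial cells (ATCC CCL-81) in DMEM/10% FBS, trypsinized, seeded near 10% confluence, left overnight to adhere; medium swapped for DMEM/FBS with 2-fold serial compound dilutions.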"}, "[6]": {"test": "Selectivity index, ratio of CC50 for african green monkey Vero cells to IC50 for methicillin-resistant Staphylococcus aureus NRS 70", "assay_type": "functional", "method_in_brief": "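Vero kidney epithelial cells were grown in DMEM/10% FBS, trypsinized, seeded at about 10% confluence and left overnight to adhere. They were then exposed to 2-fold serial compound dilutions in DMEM/FBS, and viability was read by MTT after overnight solubilization. SI = cytotoxic IC50 divided by MIC against MRSA.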"}, "Klebsiella pneumoniae": {"tested_on": "Klebsiella pneumoniae", "test": "Antimicrobial activity against Klebsiella pneumoniae ATCC 33495 at >200 ug/ml by microbroth dilution method", "assay_type": "functional"}, "Staphylococcus aureus [7]": {"tested_on": "Staphylococcus aureus", "test": "Disruption of membrane potential in Staphylococcus aureus Newman assessed as […] using DiOC2(3) probe by fluorescence assay", "assay_type": "functional", "method_in_brief": "as §1"}, "Staphylococcus aureus [8]": {"tested_on": "Staphylococcus aureus", "test": "Antimicrobial activity against methicillin-sensitive Staphylococcus aureus ATCC 29213 by microbroth dilution method", "assay_type": "functional"}, "Staphylococcus aureus [9]": {"tested_on": "Staphylococcus aureus", "test": "Antimicrobial activity against Staphylococcus aureus Newman", "assay_type": "functional"}, "[10]": {"test": "Solubility of the compound in DMEM/FBS medium", "assay_type": "physicochemical", "method_in_brief": "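Solubility limit estimated from 2-fold serial dilutions in DMEM with 5% FBS kept overnight at 37 °C; highest concentration with no visible precipitate taken.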"}, "Escherichia coli [11]": {"tested_on": "Escherichia coli", "test": "Antimicrobial activity against Escherichia coli K-12 by microbroth dilution method", "assay_type": "functional"}, "Pseudomonas aeruginosa": {"tested_on": "Pseudomonas aeruginosa", "test": "Antimicrobial activity against Pseudomonas aeruginosa PAO1 at >200 ug/ml by microbroth dilution method", "assay_type": "functional"}, "[12]": {"test": "Inhibition of purified recombinant Escherichia coli topoisomerase 1 assessed as relaxation of supercoiled plasmid DNA after 30 mins by electrophoretic analysis"}, "Enterococcus faecalis": {"tested_on": "Enterococcus faecalis", "test": "Antimicrobial activity against Enterococcus faecalis ATCC 33186 by microbroth dilution method", "assay_type": "functional"}, "[13]": {"tested_on": "Mycobacterium tuberculosis", "test": "Antimicrobial activity against Mycobacterium tuberculosis H37Rv by microbroth dilution method", "assay_type": "functional"}, "Staphylococcus aureus [14]": {"tested_on": "Staphylococcus aureus", "test": "Bactericidal activity against Staphylococcus aureus Newman assessed as log reduction in bacterial cell count at 4 times MIC up to 24 hrs by time-kill assay relative to control", "assay_type": "functional"}},
  "note": "Calls of active or inactive are those of the source. The rule behind the calls is not given here.",
  "data": [
    {"compound": "CC1(C)C2CC=C(/C=C/C(=O)c3ccc(O)cc3O)C1C2", "note": "(stereo not drawn)", "values": [
      {"measurement": "MIC", "setting": "Staphylococcus aureus [1]", "value": 1.56, "unit": "µg/mL"},
      {"measurement": "Activity", "setting": "Staphylococcus aureus [2]", "value": "Active"},
      {"measurement": "MIC", "setting": "Escherichia coli [3]", "value": 1.56, "unit": "µg/mL"},
      {"measurement": "LCK", "setting": "Staphylococcus aureus [4]", "value": 3},
      {"measurement": "IC50", "setting": "[5]", "value": 60, "unit": "µM"},
      {"measurement": "IC50", "setting": "Vero", "value": 6.9, "unit": "µg/mL"},
      {"measurement": "Selectivity Index", "setting": "[6]", "value": 4.4},
      {"measurement": "MIC", "setting": "Klebsiella pneumoniae", "value": "> 200", "unit": "µg/mL"},
      {"measurement": "Activity", "setting": "Staphylococcus aureus [7]", "value": "Dose-dependent effect"},
      {"measurement": "MIC", "setting": "Staphylococcus aureus [8]", "value": 1.56, "unit": "µg/mL"},
      {"measurement": "MIC", "setting": "Staphylococcus aureus [9]", "value": 1.56, "unit": "µg/mL"},
      {"measurement": "solubility", "setting": "[10]", "value": "> 200", "unit": "µg/mL"},
      {"measurement": "MIC", "setting": "Escherichia coli [11]", "value": "> 200", "unit": "µg/mL"},
      {"measurement": "MIC", "setting": "Pseudomonas aeruginosa", "value": "> 200", "unit": "µg/mL"},
      {"measurement": "IC50", "setting": "[12]", "value": "> 500", "unit": "µM"},
      {"measurement": "MIC", "setting": "Enterococcus faecalis", "value": 3.13, "unit": "µg/mL"},
      {"measurement": "MIC", "setting": "[13]", "value": 100, "unit": "µg/mL"},
      {"measurement": "LCK", "setting": "Staphylococcus aureus [14]", "value": ">6"}
    ]}
  ]
}
